From ChEMBL document CHEMBL1129612, “New low-density lipoprotein receptor upregulators acting via a novel mechanism” (J Med Chem, 1996)

The molecules below were run on HepG2 (assay: Compound was tested in vitro for up-regulation of low density lipoprotein (LDL) receptor in human hepatocytes (HepG2 cells) at a concentration 3 uM).
Format: functional
Outline: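 HepG2 cells (passage ≤10, DMEM with FCS, 5% CO2, 37 °C) plated at 10 000 cells/well and grown 3 days to 80% confluence. Compound at 3 µM added in DMEM with 1% BSA for 24 h. Cell-surface LDL receptors measured by fluorescence immunoassay: MAC-C7 antibody, then alkaline phosphatase-conjugated anti-mouse IgG, substrate ATTAPHOS. Cell number read by propidium iodide. Five replicates, mean % increase.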

Row | Structure (SMILES) | Activity
1 | Cc1ccc(NC(=O)CCC2CCCCC2)cc1NC(=O)c1ccc(CO)cc1 | 44%
2 | COc1ccc(NC(=O)CCC2CCCCC2)cc1NC(=O)c1ccc(OC(C)=O)cc1 | -13%
3 | CCCCCCCCC(=O)Nc1ccc(C)c(NC(=O)c2ccc(O)cc2)c1 | -10%
4 | Cc1ccc(NC(=O)CCC2CCCCC2)cc1/C=C(\C#N)c1cccnc1 | 126%
5 | CC(=O)Oc1ccc(C(=O)Nc2cc(NC(=O)CCC3CCCCC3)ccc2C)cc1 | 82%
6 | Cc1ccc(NC(=O)CCC2CCCCC2)cc1NC(=O)c1ccccc1 | 50%
7 | Cc1ccc(NC(=O)CCC2CCCCC2)cc1NC(=O)c1cc[n+]([O-])cc1 | 7%
8 | Cc1ccc(NC(=O)CCN2CCCCC2)cc1NC(=O)c1ccc(O)cc1 | -2%
9 | O=C(CCC1CCCCC1)Nc1ccc(F)c(NC(=O)c2ccc(O)cc2)c1 | 12%
10 | Cc1ccc(NC(=O)CCC2CCCCC2)cc1NC(=O)c1ccc([N+](=O)[O-])cc1 | 11%
11 | CC(=O)Oc1ccc(C(=O)Nc2cccc(NC(=O)CCC3CCCCC3)c2)cc1 | 6%
12 | Cc1ccc(NC(=O)CCC2CCCCC2)cc1NCc1ccc(O)cc1 | -11%
13 | Cc1ccc(C(=O)CCCC2CCCCC2)cc1NC(=O)c1cccnc1 | 111%
14 | Cc1ccc(NC(=O)NCC2CCCCC2)cc1NC(=O)c1ccc(O)cc1 | 10%
15 | Cc1ccc(NC(=O)CCC2CCCCC2)cc1NC(=O)c1cccnc1 | 83%
16 | O=C(CCC1CCCCC1)Nc1ccc(Br)c(NC(=O)c2ccc(O)cc2)c1 | 6%
17 | Cc1ccc2[nH]c(-c3cc(NC(=O)CCC4CCCCC4)ccc3C)nc2c1 | 91%
18 | Cc1ccc(NC(=O)CCC2CCCCC2)cc1/C=C(\C#N)c1ccc2c(c1)OCO2 | 108%
19 | COC(=O)c1ccc(C(=O)Nc2cc(NC(=O)CCC3CCCCC3)ccc2C)cc1 | 3%
20 | Cc1ccc(C(=O)CCCC2CCCCC2)cc1NC(=O)c1ccc(O)cc1 | 10%
21 | Cc1ccc(NC(=O)CCCC2CCCCC2)cc1NC(=O)c1ccc(O)cc1 | 32%

Row | Structure (SMILES) | Activity
22 | Cc1ccc(NC(=O)CCC2CCCCC2)cc1-c1nc2ccccc2[nH]1 | 45%
23 | CC(=O)Oc1ccc(C(=O)Nc2cc(NC(=O)COC3CCCCC3)ccc2C)cc1 | 17%
24 | Cc1ccc(NC(=O)CCC2CCCCC2)cc1NC(=O)C1CCCCC1 | 0%
25 | Cc1ccc(NC(=O)CC2CCCCC2)cc1NC(=O)c1ccc(O)cc1 | 3%
26 | Cc1ccc(C(=O)NCCC2CCCCC2)cc1NC(=O)c1ccc(O)cc1 | 75%
27 | Cc1ccc(NC(=O)CCC2CCCCC2)cc1NC(=O)c1ccc2c(c1)OCO2 | 111%
28 | Cc1ccc(NC(=O)CCC2CCCCC2)cc1NC(=O)c1ccc(N)cc1 | 58%
29 | Cc1ccc(NC(=O)CCC2CCCCC2)cc1NC(=O)c1ccccc1O | 0%
30 | O=C(CCC1CCCCC1)Nc1ccc(Cl)c(NC(=O)c2ccc(O)cc2)c1 | 8%
31 | Cc1ccc(NC(=O)CCC2CCCCC2)cc1NC(=O)c1ccncc1 | -5%
32 | O=C(CCC1CCCCC1)Nc1ccc(O)c(NC(=O)c2ccc(O)cc2)c1 | -3%
33 | Cc1ccc(NC(=O)OCC2CCCCC2)cc1NC(=O)c1ccc(O)cc1 | 16%
34 | Cc1ccc(NC(=O)CCC2CCCCC2)cc1/C=C(\C#N)c1ccc(O)cc1 | 21%
35 | Cc1ccc(NC(=O)CCc2ccccc2)cc1NC(=O)c1ccc(O)cc1 | -20%
36 | Cc1ccc(NC(=O)CCC2CCCCC2)cc1-c1nc2cc(O)ccc2[nH]1 | 134%
37 | Cc1ccc(NC(=O)CCC2CCCC2)cc1NC(=O)c1ccc(O)cc1 | 25%
38 | Cc1ccc(NC(=O)CCC2CCCCC2)cc1NC(=O)c1cccc(O)c1 | 59%
39 | Cc1ccc(NC(=O)CCC2CCCCC2)cc1C(=O)Nc1ccc(O)cc1 | 60%
40 | Cc1ccc(NC(=O)CCC2CCCCC2)cc1NC(=O)c1ccc(O)cc1 | 80%
41 | CC[C@H](C)C(=O)O[C@H]1C[C@@H](C)C=C2C=C[C@H](C)[C@H](CC[C@@H]3C[C@@H](O)CC(=O)O3)[C@H]21 [LOVASTATIN] | 70%
